Source: ChEMBL document CHEMBL2176966, “Discovery of 6,7-dihydro-5H-pyrrolo[2,3-a]pyrimidines as orally available G protein-coupled receptor 119 agonists” (J Med Chem, 2012)
The source made the active and inactive calls. The rule behind the calls is not given here.

Assays:
Rattus norvegicus [1] = assay: Increase of glucose infusion rate in Wistar rat at 10 mg/kg, po; format: functional, organism-based; design: dose 10 mg/kg
Outline: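 Catheterized male Wistar rats (300–350 g, jugular and femoral lines, one week recovery) were fasted overnight and gavaged with vehicle (n = 19) or compound (n = 8). After ~90 min, an IV glucose bolus over 15–30 s was followed by variable-rate glucose infusion. The infusion was adjusted to clamp plasma glucose at 190–210 mg/dL, and the required infusion rate was recorded. Serum glucose was measured by analyzer.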

Mus musculus [2] = assay: Increase in GLP-1 level in GPR119 transgenic wild type mouse at 30 mg/kg, po after 60 mins by electrochemiluminescence assay relative to control; format: functional
Outline: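 Wild-type and GPR119 knockout mice, fasted overnight, received vehicle (0.5% HPMC/0.1% Tween80) or 30 mg/kg by oral gavage at 10 mL/kg. At 60 min, blood was taken by cardiac puncture under isoflurane into chilled K2-EDTA tubes with DPP-4 inhibitor and aprotinin (250 KIU/mL). Plasma was spun at 4 °C and stored at −80 °C. Total GLP-1 was measured by electrochemiluminescence immunoassay; n = 10.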

Mus musculus [3] = assay: Toxicity in C57BL/6 mouse assessed as effect on food intake at 10 mg/kg, po measured up to 24 hrs; format: organism-based; design: dose 10 mg/kg, route oral; details: in vivo
Outline: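 Individually housed male C57BL/6 mice were fasted overnight and given 10 mg/kg. Normal-chow hoppers were weighed and returned. Hopper weights were recorded at 1, 2, 4, 6 and 24 h post-dose and compared with vehicle-treated mice.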

[4] = Oral bioavailability in rat at 30 mg/kg; format: ADME, organism-based; details: in vivo
Rattus norvegicus [5] = assay: Dose normalized AUC (0 to 24 hrs) in rat at 30 mg/kg; format: ADME, organism-based; design: dose 30 mg/kg; details: in vivo
Mus musculus [6] = assay: Increase in GIP level in GPR119 transgenic wild type mouse at 30 mg/kg, po after 60 mins by ELISA relative to control; format: functional
Outline: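 Overnight-fasted wild-type or GPR119 knockout mice were given vehicle (0.5% HPMC/0.1% Tween80) or 30 mg/kg orally at 10 mL/kg. Cardiac blood was drawn 60 min post-dose under isoflurane into chilled K2-EDTA with DPP-4 inhibitor and aprotinin (250 KIU/mL). Plasma was prepared at 4 °C and held at −80 °C. Total GIP was measured by ELISA; n = 10.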

Mus musculus [7] = assay: Increase in PYY level in GPR119 transgenic wild type mouse at 30 mg/kg, po after 60 mins relative to control; format: functional
Outline: (§1)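 Wild-type and GPR119 knockout mice, fasted overnight, were dosed by oral gavage (30 mg/kg, 10 mL/kg, 0.5% HPMC/0.1% Tween80 vehicle). Plasma was obtained from cardiac blood at 60 min in chilled K2-EDTA containing DPP-4 inhibitor and aprotinin, then stored at −80 °C. Hormone levels were compared with vehicle; n = 8–10.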

Mus musculus [8] = assay: Increase in PYY level in GPR119 knockout mouse at 30 mg/kg, po after 60 mins; format: functional, organism-based; design: dose 30 mg/kg; outline: as §1
Rattus norvegicus [9] = assay: Antihyperglycemic activity in Sprague-Dawley rat assessed as reduction of acetaminophen AUC (0 to 2 hrs) at 10 mg/kg, po relative to control; format: functional; design: scale not given: the % may be the effect or the level left
Outline: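 Male Sprague-Dawley rats, fasted overnight, dosed orally at 10 mL/kg in 0.5% HPMC/0.1% Tween80 (vehicle or compound) at −120 min. Pramlintide (15 μg) was given to a positive-control cohort at −15 min. Baseline plasma was taken at time 0, then acetaminophen (65 mg) by gavage. The plasma acetaminophen concentration–time profile was followed for 3 h; AUC 0–2 h was compared with vehicle.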

Rattus norvegicus [10] = organism: Rattus norvegicus; assay: Potentiation of 3 mM of glucose-induced insulin secretion in rat islet at 0.3 uM
Rattus norvegicus [11] = assay: Antihyperglycemic activity in Wistar rat assessed as glucose excursion curve at 10 mg/kg, po by glucose tolerance test; format: functional

bioavailability [4]: 66% | AUC/dose (Rattus norvegicus [5]): 2.04 µg·h/mL
SMILES: CC(C)OC(=O)N1CCC(Oc2ncnc3c2CCN3c2ccc(S(C)(=O)=O)cc2F)CC1
Activity (Rattus norvegicus [1]): Active | fold change (FC) (Mus musculus [2]): 4 | Activity (Mus musculus [3]): Non-toxic | fold change (FC) (Mus musculus [6]): 2 | fold change (FC) (Mus musculus [7]): 3 | Activity (Mus musculus [8]): inactive | Activity (Rattus norvegicus [9]): 27% | Activity (Rattus norvegicus [10]): inactive | Activity (Rattus norvegicus [11]): 43%
